# Rows were chosen to be rich in hits. Some 3.5% of all compounds tested hit in one or more screens of this group.
# MrgX1 antag: blocks BAM8-22 activation of human MrgX1 receptor. MRGX1-HEK293 calcium flux, Fluo-4, BAM8-22 antagonism; hits give low values. B-score at 10 µM. actives 1.3% (n = 310,000). AID 588676;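 active = calcium-response B-score plate-corrected more than 3 library SD below zero, starting fluorescence within 5 deviations, no agonist response on first addition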;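 also: peak minus trough fluorescence over baseline after final BAM8-22 challenge near maximal dose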
# Target sequence (Q96LB2 whole entry, looked up): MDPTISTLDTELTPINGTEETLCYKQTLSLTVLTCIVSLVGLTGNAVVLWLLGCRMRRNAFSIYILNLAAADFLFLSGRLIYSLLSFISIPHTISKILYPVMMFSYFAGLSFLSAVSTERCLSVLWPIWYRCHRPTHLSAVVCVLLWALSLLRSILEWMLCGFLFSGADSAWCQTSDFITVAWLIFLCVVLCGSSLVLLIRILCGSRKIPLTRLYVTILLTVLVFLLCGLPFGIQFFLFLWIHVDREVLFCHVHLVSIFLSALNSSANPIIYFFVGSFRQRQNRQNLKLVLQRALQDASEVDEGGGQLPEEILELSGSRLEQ
# RGS4 inh: human RGS4 inhibition | P49798 | HEK293 M3R/RGS4 inducible, Fluo-4 calcium flux; hits give high values; triggered by carbachol at its EC20 | B-score at 10 µM | actives 0.45% (n = 310,000) | AID 463165;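 active = B-score, a plate-corrected calcium signal, over three deviations above library mean, with baseline fluorescence within five deviations of library mean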;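 also: RGS4 expression induced by doxycycline in cells with stable M3 receptor; B-score is computed from the integrated fluorescence ratio over baseline after carbachol; higher B-score means a larger calcium signal and so more RGS4 inhibition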
# Target sequence (P49798 whole entry, looked up): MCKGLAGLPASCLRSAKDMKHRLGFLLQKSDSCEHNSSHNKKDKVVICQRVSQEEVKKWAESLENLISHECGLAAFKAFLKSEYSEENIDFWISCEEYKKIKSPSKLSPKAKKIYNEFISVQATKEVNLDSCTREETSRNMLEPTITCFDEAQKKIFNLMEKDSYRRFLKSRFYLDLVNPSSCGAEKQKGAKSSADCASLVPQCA
# MrgX1 PAM: human MrgX1 positive allosteric modulation, primary screen; MrgX1-HEK293, Fluo-4 calcium flux, FDSS; hits give high values; AID 588675; B-score at 10 µM; actives 0.63% (n = 310,000); Q96LB2;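 active = plate-corrected calcium response at least 3 library SD above typical, normal starting fluorescence, not activating the receptor alone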;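 also: compound read alongside a low EC10 to EC30 dose of BAM8-22 agonist; peak minus trough fluorescence over baseline measured at the second addition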
# RGS4 pot: RGS4 potentiation or activation; B-score at 10 µM; HEK293 M3R/inducible RGS4, carbachol calcium flux Fluo4; hits give low values; actives 0.92% (n = 310,000); AID 463111;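 active = B-score of the integrated calcium signal more than 4 SD below the library mean, with starting fluorescence not abnormally high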;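 also: negative B-score means reduced calcium response which marks RGS4 activation or potentiation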
#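 test system = M3R-expressing HEK293 line, RGS4 induced by doxycycline | probe or stimulus = carbachol at ECmax as muscarinic agonist stimulus | timing = dye loading 30 min 37 °C, buffer rest 30 min RT | signal = calcium dye Fluo4 fluorescence | evaluation = B score from integrated fluorescence ratio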
# MrgX1 ag: agonists of human MrgX1 receptor; MrgX1-HEK293 cells, Fluo-4 calcium fluorescence, agonist mode; hits give high values; Q96LB2; actives 0.44% (n = 310,000); AID 588627; B-score at 10 µM;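 active = calcium response B-score plate-corrected fluorescence ratio at least 3 library SD, with starting fluorescence B-score inside 5 SD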
#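 Material: HEK293 cells stably expressing human MrgX1 receptor | Quantity: 15,000 cells per well | Times: Cells plated overnight, dye loaded 0.5 h 37 °C, 0.5 h room temperature | Measured by: Kinetic Fluo-4 NW fluorescence of intracellular calcium | Control set: Positive and negative controls per plate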
# MrgX1 PAM conf: human MrgX1 positive allosteric modulation, re-confirmation; shares compounds with MrgX1 PAM; MrgX1-HEK293, Fluo-4 calcium fluorescence, FDSS; activation (ratio percentage), % at 10 µM; actives 13% (n = 1,200); AID 602413;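 active = ratio at least 3 SD above the weak peptide control, stable starting fluorescence, no direct agonism earlier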;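 also: compound followed by low BAM8-22 agonist challenge near EC20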
# MrgX1 antag conf: human MrgX1 receptor antagonism, re-confirmation screen; shares compounds with MrgX1 antag; remaining BAM8-22 calcium response % of control (hits give low values), % at 10 µM; MrgX1-HEK293, BAM8-22 calcium flux, Fluo-4; hits give low values; AID 602420; actives 19% (n = 2,300);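 active = remaining agonist calcium response no higher than 100% minus 3 SD of agonist-only control wells, with starting fluorescence near control levels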;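 also: agonist BAM8-22 given at a near maximal EC90 to ECmax level; peak minus minimum fluorescence divided by baseline after agonist addition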
# HEK293 Ca flux: MrgX1 antagonist counter-screen hit in parental HEK293 cells; shares compounds with MrgX1 antag; Fluo-4 calcium fluorescence, FDSS; fluorescence ratio F(max-min)/F0 at 10 µM; actives 2% (n = 4,000); AID 624111;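 active = duplicate-averaged calcium fluorescence ratio at least three times the standard deviation of buffer wells, a nonspecific response in parental cells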
# HEK293 Ca counter: counter-screen for MrgX1 allosteric activators: effect in parental HEK293 cells | shares compounds with MrgX1 antag | parental HEK293 calcium flux, Fluo-4 fluorescence ratio; hits give high values | fluorescence ratio F(max-min)/F0 at 10 µM | actives 0.4% (n = 4,000) | AID 624114;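 active = calcium fluorescence ratio, averaged over duplicates, at least 3 SD of the buffer-well ratio, meaning a nonspecific response in receptor-free cells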;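 also: untransfected parental HEK293 lacking MrgX1 used as counterscreen for MrgX1 allosteric activators; fluorescence change taken during the second addition on a kinetic imager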
# HEK293 Ca cntr2: counter-screen for MrgX1 activators: effect in parental HEK293 cells; shares compounds with MrgX1 antag; Fluo-4 calcium fluorescence (FDSS); hits give high values; fluorescence ratio F(max-min)/F0 at 10 µM; actives 8.7% (n = 4,000);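 active = calcium fluorescence ratio at least three times the spread of buffer wells, meaning a non-specific response in parental cells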
# Numbers without * were called inactive; i = inactive; / = not tested or not shown.
SMILES,MrgX1 antag,RGS4 inh,MrgX1 PAM,RGS4 pot,MrgX1 ag,MrgX1 PAM conf,HEK293 Ca flux,HEK293 Ca counter,HEK293 Ca cntr2,others
Clc1ccccc1Nc1nnc(-c2ccncc2)s1,i,i,9.6*,i,i,i,i,i,i,
O=C(c1ccc2c(c1)OCO2)[C@@H]1[C@@H]2C(=O)N(C3CCCCC3)C(=O)[C@@H]2C2c3ccccc3C=CN21 (stereo not given in full),/,i,/,i,/,/,/,/,/,
Cc1ccc(NC(=O)CSCC(=O)OCc2cc(=O)oc3cc(O)ccc23)c(C)c1,i,i,i,i,i,/,/,/,/,
Cc1ccc(C)c(NC(=O)CCN2CCCCC2)c1,i,i,i,i,i,/,/,/,/,
CCOc1ccc(N2C(=O)CC(Sc3ncccn3)C2=O)cc1 (stereo not given),i,i,i,i,i,/,/,/,/,
O=C(NCc1ccccn1)c1cc(Cl)ccc1OCc1ccccc1,i,i,6.86*,i,i,i,i,i,i,
COc1ccccc1NC(=O)N1c2ccc(F)cc2CCC1C (stereo not given),i,i,10.1*,i,i,i,i,i,i,
COc1cc(OC)c(C(=O)NCCCn2ccnc2)cc1OC,i,i,6.5*,i,i,i,i,i,i,
CN(C)S(=O)(=O)Oc1cccc(C(=O)Nc2ccccc2Cl)c1,i,i,i,i,i,/,/,/,/,
O=C(Nc1ccc(F)c(Cl)c1)N1CCCC1,i,i,13*,i,i,i,i,i,i,
COC(=O)c1ccc(CSc2nnc(SCc3ccc(C(=O)OC)o3)s2)o1,i,i,i,i,i,/,/,/,/,
COc1ccc2oc(=N)c(C(=O)Nc3ccc(C)cc3)cc2c1,i,i,i,i,i,/,/,/,/,
Cc1sc(NC(=O)c2cccnc2)nc1-c1ccccc1,i,i,10.6*,i,i,i,i,i,i,
O=C(O)COc1ccccc1Cc1ccccc1,i,i,i,i,i,/,/,/,/,
O=C(CCCSc1ccccc1)Nc1nc(-c2ccco2)c(-c2ccco2)s1,i,i,i,i,i,/,/,/,/,
COc1ccc(CC(=O)N2CCC(c3ccccc3)C2)cc1 (stereo not given),i,i,7.99*,i,i,i,i,i,i,
O=C(CN(C1CCCCC1)C1CCCCC1)N1CCc2ccccc2C1,i,i,8.79*,i,i,i,i,i,i,
CC(C)C1CC(CCN2CCCCC2)(c2ccccc2)CCO1 (stereo not given),i,i,i,i,i,/,/,/,/,
O=C(Nc1ccc(F)cc1)C1C2CCC3C(CCC21)C3(Cl)Cl (stereo not given),i,i,9.4*,i,i,i,i,i,i,
Cc1cc(C)cc(C(=O)NC(CC(N)=O)c2ccc(NC3CCCCC3)c([N+](=O)[O-])c2)c1 (stereo not given),i,i,i,i,i,/,/,/,/,
CCC(C)n1c(NC(=O)c2ccccc2)c(C#N)c2nc3ccccc3nc21 (stereo not given),i,i,7.95*,i,i,i,i,i,i,
CN=C(Nc1cc(C)nn1CCC#N)c1ccccc1,i,i,i,i,i,/,/,/,/,
